Measured values as given in ChEMBL document CHEMBL1123812, “Pyrroloisoquinoline antidepressants. 2. In-depth exploration of structure-activity relationships” (J Med Chem, 1987).
Each block holds one molecule with its values, some of them ahead of it. Calls of active or inactive are those of the source.

How the values were obtained:
[1] = target: D(1A) dopamine receptor (Rattus norvegicus) (UniProt P18901); experiment: Binding affinity towards Dopamine receptor D1 at 1.0 uM concentration
In short: (§1)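 Rat brain crude synaptic membranes in 20 mM NaHEPES pH 7.5. Ligands: α1 cortex […] 0.4 nM, nonspecific with (-)-NE 100 μM, 30 min at 25 °C. […] D2 striatum [3H]spiperone 0.05 nM with (+)-butaclamol 1 μM, 45 min at 37 °C. S1 cortex [3H]5-HT 1 nM plus glutathione and MgCl2, with 5-HT 10 μM, 20 min at 37 °C. […] Samples filtered on GF/B and counted.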

[2] = species: Mus musculus; experiment: Gross behavioral effects ascertained in mice; S indicates significant stimulant properties.; format: functional, organism-based
In short: (§2)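 Male Swiss Webster mice, 18–24 g, three per dose, given ip doses of 1, 3, 10, 30, 100 and 300 mg/kg. Observed for gross behavior and held for 4 days. Scored as weak (W), stimulant (S), depressant (D) or convulsant (C).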

[3] = target: T1, Muscarinic acetylcholine receptor (Rattus norvegicus) (UniProt P08482+P08483+P08485+P08911+P10980); experiment: Binding affinity towards Muscarinic acetylcholine receptor at 10 uM concentration; format: protein assay
[4] = target: Sodium-dependent dopamine transporter (Rattus norvegicus, UniProt P23977); experiment: Inhibition of the uptake of tritiated dopamine (DA) in rat synaptosomes; format: subcellular, Brain
Sodium-dependent dopamine transporter, sequence (P23977 whole entry): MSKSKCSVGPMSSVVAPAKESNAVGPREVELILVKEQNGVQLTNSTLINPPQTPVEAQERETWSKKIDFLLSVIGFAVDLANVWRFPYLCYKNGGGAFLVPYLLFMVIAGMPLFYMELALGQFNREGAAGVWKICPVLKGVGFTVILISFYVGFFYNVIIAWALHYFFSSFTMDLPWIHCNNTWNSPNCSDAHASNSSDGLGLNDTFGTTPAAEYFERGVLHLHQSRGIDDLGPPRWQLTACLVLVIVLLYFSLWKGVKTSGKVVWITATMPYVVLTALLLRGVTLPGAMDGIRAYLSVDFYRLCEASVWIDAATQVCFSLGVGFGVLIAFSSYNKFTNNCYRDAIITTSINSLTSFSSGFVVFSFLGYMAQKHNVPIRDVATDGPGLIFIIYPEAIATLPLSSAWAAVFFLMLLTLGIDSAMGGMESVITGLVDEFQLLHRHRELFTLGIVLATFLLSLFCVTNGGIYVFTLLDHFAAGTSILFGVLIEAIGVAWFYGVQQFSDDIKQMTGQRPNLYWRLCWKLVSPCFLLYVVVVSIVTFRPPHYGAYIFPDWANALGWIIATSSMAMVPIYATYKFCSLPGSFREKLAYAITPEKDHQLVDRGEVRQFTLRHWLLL

[5] = target: D(1A) dopamine receptor (Rattus norvegicus) (UniProt P18901); experiment: Binding affinity towards dDopamine receptor D1 at 1.0 uM concentration; in short: as §1
[6] = species: Mus musculus; experiment: Antagonism of tetrabenazine (TBZ)-induced depression in mice measured for ptosis; format: functional; details: Mus musculus; read-out: ED50
In short: (§3)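 Nonfasted male Swiss Webster mice, 18–24 g, ten per dose level and in saline controls. Test compound given ip 30 min before tetrabenazine 32 mg/kg ip; dose expressed as free base. Motor activity and ptosis scored. Control response ≤90% corrected by Abbott's formula.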

[7] = target: T2, Adrenergic receptor alpha-1 (Rattus norvegicus, UniProt P15823+P23944+P43140); experiment: Binding affinity towards alpha-1 adrenergic receptor; format: protein assay
T2 sequence (P15823 whole entry): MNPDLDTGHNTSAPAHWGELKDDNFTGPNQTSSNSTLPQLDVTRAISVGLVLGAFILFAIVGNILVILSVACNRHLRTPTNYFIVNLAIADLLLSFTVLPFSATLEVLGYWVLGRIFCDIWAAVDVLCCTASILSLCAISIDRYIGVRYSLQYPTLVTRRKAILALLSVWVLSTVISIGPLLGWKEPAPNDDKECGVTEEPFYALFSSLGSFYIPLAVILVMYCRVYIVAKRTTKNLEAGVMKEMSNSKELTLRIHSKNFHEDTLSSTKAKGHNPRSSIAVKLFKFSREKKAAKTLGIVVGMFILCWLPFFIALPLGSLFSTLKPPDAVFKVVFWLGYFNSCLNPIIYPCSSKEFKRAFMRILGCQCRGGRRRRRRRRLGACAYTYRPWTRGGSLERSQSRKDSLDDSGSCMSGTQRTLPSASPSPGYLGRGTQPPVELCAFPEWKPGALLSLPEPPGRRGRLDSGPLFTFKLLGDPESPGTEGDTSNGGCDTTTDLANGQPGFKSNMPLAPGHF
T2 sequence (P23944 whole entry): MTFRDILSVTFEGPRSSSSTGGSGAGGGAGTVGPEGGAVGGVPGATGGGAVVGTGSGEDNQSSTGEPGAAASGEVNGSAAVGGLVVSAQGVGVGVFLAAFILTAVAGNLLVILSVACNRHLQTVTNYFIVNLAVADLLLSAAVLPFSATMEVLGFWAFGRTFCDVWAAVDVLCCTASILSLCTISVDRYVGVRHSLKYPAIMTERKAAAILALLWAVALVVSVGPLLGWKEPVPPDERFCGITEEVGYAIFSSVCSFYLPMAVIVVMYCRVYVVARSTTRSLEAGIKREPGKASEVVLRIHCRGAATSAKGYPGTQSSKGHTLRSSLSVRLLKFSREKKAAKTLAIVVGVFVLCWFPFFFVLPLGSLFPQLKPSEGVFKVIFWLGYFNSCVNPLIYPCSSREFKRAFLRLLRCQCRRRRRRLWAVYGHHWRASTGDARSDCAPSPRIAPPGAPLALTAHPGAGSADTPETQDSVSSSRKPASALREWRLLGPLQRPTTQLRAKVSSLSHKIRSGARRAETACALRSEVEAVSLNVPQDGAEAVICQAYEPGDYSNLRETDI
T2 sequence (P43140 whole entry): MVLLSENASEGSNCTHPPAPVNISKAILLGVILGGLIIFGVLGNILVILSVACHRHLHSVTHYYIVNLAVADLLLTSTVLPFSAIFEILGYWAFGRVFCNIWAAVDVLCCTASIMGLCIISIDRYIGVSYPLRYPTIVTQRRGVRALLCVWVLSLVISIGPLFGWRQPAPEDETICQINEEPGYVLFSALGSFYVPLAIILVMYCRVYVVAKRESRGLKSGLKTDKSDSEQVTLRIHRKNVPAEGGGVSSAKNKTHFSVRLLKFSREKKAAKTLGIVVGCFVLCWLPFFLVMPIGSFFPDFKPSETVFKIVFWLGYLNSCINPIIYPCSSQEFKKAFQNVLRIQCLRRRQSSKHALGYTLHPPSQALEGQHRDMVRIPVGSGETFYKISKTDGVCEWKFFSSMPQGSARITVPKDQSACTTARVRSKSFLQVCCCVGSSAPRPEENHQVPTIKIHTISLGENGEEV

[8] = target: D(2) dopamine receptor (Rattus norvegicus) (UniProt P61169); experiment: Binding affinity towards dopamine receptor D2 at 1.0 uM concentration; in short: as §1
D(2) dopamine receptor (Rattus norvegicus), sequence (P61169 whole entry): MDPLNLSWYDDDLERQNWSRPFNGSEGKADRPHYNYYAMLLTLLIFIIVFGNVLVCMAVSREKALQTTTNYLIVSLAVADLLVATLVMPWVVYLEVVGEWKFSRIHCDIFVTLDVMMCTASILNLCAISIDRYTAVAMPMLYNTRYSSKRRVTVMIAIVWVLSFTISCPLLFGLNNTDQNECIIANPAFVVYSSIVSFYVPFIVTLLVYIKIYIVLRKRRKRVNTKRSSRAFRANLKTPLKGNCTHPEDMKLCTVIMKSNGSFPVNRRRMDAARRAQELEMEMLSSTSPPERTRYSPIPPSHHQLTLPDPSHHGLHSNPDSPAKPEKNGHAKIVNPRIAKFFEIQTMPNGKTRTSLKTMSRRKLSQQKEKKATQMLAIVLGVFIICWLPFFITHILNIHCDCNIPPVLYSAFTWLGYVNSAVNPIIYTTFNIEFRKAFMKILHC

[9] = species: Mus musculus; experiment: Antagonism of tetrabenazine (TBZ)-induced depression measured in mice by motor activity; format: functional; details: Mus musculus; read-out: ED50; in short: as §3
[10] = target: Norepinephrine transporter (Rattus norvegicus, UniProt Q9WTR4); experiment: Inhibition of uptake of tritiated norepinephrine (NE) in rat synaptosomes; format: subcellular, Brain
Norepinephrine transporter, sequence (Q9WTR4 whole entry): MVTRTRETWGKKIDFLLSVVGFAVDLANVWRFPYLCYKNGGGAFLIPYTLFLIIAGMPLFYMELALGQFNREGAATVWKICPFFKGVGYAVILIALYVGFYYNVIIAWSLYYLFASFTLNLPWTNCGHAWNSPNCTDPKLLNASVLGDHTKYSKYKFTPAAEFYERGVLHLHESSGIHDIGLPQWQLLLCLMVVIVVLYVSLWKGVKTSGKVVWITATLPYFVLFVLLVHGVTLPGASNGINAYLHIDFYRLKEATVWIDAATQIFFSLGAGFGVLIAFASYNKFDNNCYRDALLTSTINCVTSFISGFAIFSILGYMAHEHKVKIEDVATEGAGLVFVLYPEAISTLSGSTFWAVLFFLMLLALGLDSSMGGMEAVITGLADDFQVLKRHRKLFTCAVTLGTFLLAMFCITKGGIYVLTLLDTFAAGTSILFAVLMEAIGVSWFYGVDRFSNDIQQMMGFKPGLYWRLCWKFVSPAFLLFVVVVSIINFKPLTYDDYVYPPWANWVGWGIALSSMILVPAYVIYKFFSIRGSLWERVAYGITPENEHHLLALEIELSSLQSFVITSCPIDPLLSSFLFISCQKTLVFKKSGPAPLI

[11] = target: Adrenergic receptor alpha-2 (Rattus norvegicus) (UniProt P22086+P19328+P22909); experiment: Binding affinity towards alpha-2 adrenergic receptor at 1.0 uM concentration; format: protein assay
[12] = target: T1, Muscarinic acetylcholine receptor (Rattus norvegicus); experiment: Binding affinity towards Muscarinic acetylcholine receptor at 1.0 uM concentration; format: protein assay
[13] = species: Rattus norvegicus; experiment: Ability to inhibit the uptake of tritiated dopamine (DA); format: functional
In short: (§4)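 Male Wistar rat brain synaptosomes (P2 fraction): hypothalamus for NE, striatum for DA, cerebral cortex for 5-HT. Buffer is Tris- or HEPES-buffered salt medium with glucose, ascorbate and nialamide, pH 7.4 at 37 °C. Preincubated 10 min at 37 °C with compound. Uptake started with [3H]NE 100–300 nM, [3H]DA 50–300 nM or [3H]5-HT 100–200 nM, incubated 3 min (DA) or 6–10 min (NE, 5-HT). Blanks held on ice. Filtered, counted by scintillation.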

[14] = target: Serotonin 2 (5-HT2) receptor (Rattus norvegicus) (UniProt P30994+P08909+P14842); experiment: Binding affinity towards 5-hydroxytryptamine 2 receptor; format: protein assay; details: concentration not given here; in short: as §1
Serotonin 2 (5-HT2) receptor (Rattus norvegicus), sequence (P08909 whole entry, looked up): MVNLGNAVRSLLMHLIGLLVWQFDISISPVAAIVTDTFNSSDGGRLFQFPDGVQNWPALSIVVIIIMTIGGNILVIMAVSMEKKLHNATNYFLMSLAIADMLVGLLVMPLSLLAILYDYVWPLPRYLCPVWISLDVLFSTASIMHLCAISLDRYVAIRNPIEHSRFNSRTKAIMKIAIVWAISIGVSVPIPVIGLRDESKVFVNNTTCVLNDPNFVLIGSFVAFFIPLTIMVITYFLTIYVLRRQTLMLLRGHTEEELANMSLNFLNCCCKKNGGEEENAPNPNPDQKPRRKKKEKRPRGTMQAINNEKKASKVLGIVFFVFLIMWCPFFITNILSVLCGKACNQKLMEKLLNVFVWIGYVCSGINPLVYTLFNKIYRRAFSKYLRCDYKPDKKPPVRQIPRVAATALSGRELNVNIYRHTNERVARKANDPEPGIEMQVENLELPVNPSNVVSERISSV
Serotonin 2 (5-HT2) receptor (Rattus norvegicus), sequence (P14842 whole entry, looked up): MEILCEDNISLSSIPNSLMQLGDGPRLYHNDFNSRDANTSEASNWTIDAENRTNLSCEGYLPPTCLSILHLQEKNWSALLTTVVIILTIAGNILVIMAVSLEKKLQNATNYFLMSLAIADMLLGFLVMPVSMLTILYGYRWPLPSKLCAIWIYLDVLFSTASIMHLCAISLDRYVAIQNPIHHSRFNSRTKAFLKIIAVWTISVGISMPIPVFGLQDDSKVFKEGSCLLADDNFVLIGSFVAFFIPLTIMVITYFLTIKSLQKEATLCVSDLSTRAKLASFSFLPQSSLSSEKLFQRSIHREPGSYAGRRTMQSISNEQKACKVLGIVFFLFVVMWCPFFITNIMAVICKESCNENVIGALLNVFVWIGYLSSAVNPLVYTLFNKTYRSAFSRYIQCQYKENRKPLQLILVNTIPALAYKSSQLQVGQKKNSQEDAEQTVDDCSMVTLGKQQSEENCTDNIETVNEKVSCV
Serotonin 2 (5-HT2) receptor (Rattus norvegicus), sequence (P30994 whole entry, looked up): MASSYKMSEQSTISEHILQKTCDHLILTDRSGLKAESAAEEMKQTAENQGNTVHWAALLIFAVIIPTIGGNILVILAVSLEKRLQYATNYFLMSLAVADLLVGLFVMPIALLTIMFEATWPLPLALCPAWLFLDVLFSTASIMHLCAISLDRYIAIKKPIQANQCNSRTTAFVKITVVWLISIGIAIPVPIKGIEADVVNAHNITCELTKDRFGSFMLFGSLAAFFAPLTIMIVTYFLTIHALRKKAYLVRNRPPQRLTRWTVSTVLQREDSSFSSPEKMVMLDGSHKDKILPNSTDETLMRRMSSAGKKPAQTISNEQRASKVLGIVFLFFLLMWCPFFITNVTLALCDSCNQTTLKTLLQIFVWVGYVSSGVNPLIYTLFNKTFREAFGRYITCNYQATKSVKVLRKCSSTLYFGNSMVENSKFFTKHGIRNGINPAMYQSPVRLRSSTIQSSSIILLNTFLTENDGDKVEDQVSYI

[15] = target: Serotonin 1 (5-HT1) receptor (Rattus norvegicus) (UniProt P28564+P30940+P19327+P28565); experiment: Binding affinity towards serotonin S1 receptor at 1.0 uM; format: protein assay; in short: as §1
[16] = target: Sodium-dependent dopamine transporter (Rattus norvegicus) (UniProt P23977); experiment: Ability to inhibit the uptake of [3H]dopamine (DA) 0.1 uM concentration at rat brain synaptosomes; format: functional, subcellular; in short: as §4
Sodium-dependent dopamine transporter (Rattus norvegicus), sequence (P23977 whole entry): as the sequence (P23977 whole entry) above

[17] = target: Sodium-dependent serotonin transporter (Rattus norvegicus) (UniProt P31652); experiment: Ability to inhibit the uptake of [3H]- serotonin(5-HT) 0.1 uM concentration at rat brain synaptosomes; format: functional, subcellular; in short: as §4
Sodium-dependent serotonin transporter (Rattus norvegicus), sequence (P31652 whole entry): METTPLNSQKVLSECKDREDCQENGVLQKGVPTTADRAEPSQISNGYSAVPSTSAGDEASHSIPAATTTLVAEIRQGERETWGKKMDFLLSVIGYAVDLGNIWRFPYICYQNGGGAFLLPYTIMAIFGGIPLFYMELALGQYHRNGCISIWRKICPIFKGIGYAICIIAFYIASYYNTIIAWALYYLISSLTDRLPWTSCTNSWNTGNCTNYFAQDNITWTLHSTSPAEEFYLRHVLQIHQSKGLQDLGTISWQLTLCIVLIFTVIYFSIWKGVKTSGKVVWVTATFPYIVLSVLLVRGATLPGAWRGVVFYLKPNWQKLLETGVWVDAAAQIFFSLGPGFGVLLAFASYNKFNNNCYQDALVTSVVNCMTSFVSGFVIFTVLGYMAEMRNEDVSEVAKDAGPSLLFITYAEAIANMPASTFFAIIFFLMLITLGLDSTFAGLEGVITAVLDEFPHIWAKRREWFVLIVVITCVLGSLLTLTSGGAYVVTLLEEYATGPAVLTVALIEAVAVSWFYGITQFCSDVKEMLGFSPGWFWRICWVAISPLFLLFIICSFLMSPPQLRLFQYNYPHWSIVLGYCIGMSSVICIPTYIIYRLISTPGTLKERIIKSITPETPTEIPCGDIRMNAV

[18] = species: Rattus norvegicus; experiment: Ability to inhibit the uptake of tritiated norepinephrine (NE) 0.1 uM concentration; format: functional; in short: as §4
[19] = tested on: Mus musculus; experiment: Ability to antagonise intraperitoneal dose; inactive (<10% antagonism) at 30 mg/kg is represented as I-30.; format: functional, organism-based; design: dose 30 mg/kg; in short: as §3
[20] = species: Mus musculus; experiment: Gross behavioral effects ascertained in mice; format: functional, organism-based; in short: as §2
[21] = tested on: Mus musculus; experiment: Ability to antagonise intraperitoneal administration; weakly active (>=10% and <=30% antagonism) at 30 mg/kg is represented as >30; format: functional; details: ip; in short: as §3
[22] = tested on: Rattus norvegicus; experiment: Ability to inhibit the uptake of tritiated serotonin(5-HT) at 0.1 mg/kg concentration; format: functional
[23] = species: Mus musculus; experiment: Gross behavioral effects ascertained in mice; W indicates weak stimulant or depressant activity of little significance.; format: functional, organism-based; in short: as §2
[24] = tested on: Mus musculus; experiment: Ability to antagonise intraperitoneal dose; inactive (<10% antagonism) at 30 mgjkg is represented as I-30.; format: functional, organism-based; in short: as §3

D(1A) dopamine receptor (Rattus norvegicus), sequence (P18901 whole entry): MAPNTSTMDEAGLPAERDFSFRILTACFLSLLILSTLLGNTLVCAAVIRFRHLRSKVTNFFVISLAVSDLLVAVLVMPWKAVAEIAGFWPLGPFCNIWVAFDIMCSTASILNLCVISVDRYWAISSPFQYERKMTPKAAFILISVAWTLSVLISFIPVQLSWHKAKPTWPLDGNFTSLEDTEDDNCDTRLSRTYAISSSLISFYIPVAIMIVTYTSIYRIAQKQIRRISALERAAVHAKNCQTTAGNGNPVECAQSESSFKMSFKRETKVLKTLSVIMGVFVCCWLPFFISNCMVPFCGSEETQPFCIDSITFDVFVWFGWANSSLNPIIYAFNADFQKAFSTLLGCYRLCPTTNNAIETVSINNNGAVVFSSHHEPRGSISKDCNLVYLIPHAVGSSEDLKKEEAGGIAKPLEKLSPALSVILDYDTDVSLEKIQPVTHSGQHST

SMILES: Br.Oc1ccc([C@@H]2CN3CCC[C@@H]3c3ccccc32)cc1
behavior [2]: Stimulant
Ki [4]: 5.1 nM
inhibition [5]: 27%
ED50 [6]: 0.09 mg/kg
Ki [7]: 252 nM
inhibition [8]: 65%
ED50 [9]: 0.4 mg/kg
Ki [10]: 0.74 nM
inhibition [11]: 70%
inhibition [12]: 3%

SMILES: FC(F)(F)c1cccc([C@@H]2CN3CCC[C@@H]3c3ccccc32)c1 (stereo in doubt; (-)-37b)
inhibition [14]: 45%
inhibition [15]: 58%
inhibition [8]: 9%

SMILES: FC(F)(F)c1cccc([C@@H]2CN3CCC[C@H]3c3cccc(Cl)c32)c1
inhibition [16]: 4%
inhibition [17]: 22%
Ki [18]: ~100 nM

SMILES: Br.CS(=O)(=O)c1ccc([C@@H]2CN3CCC[C@@H]3c3ccccc32)cc1
ED50 [19]: inactive
behavior [20]: inactive
ED50 at 30 mg/kg [21]: > 30 mg/kg

SMILES: Br.c1ccc([C@H]2CN3CCC[C@H]3Cc3ccccc32)cc1
inhibition in vivo at 0.1 mg/kg [22]: 9%
ED50 [9]: > 3 mg/kg

Further lines, with some results ahead:

inhibition [1]: 35%
inhibition [3]: 0%
SMILES: c1ccc([C@@H]2CN3CCC[C@@H]3c3ccccc32)cc1 (stereo in doubt; 7b)
behavior [2]: Stimulant

Ki [13]: ~100 nM
SMILES: c1ccc([C@@H]2CN3CCC[C@H]3c3ccccc32)cc1

Ki [13]: 36.4 nM
inhibition [17]: 15%
Ki [10]: 10.5 nM
SMILES: C[C@@]12CCCCN1C[C@H](c1ccccc1)c1ccccc12
behavior [23]: Weak
ED50 [24]: inactive
ED50 [19]: inactive
